How the values were obtained:
K562 = experiment: Antiproliferative activity against human K562 cells after 48 hrs; format: functional, cell-based; settings: K562, 48 h
Outline: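 K562 cells (RPMI 1640, 10% FBS, 37 °C, 5% CO2) plated at 2 × 10⁵ cells/mL. Compounds dissolved in DMSO/methanol 1:1, vehicle 0.5%. Cells counted in a Neubauer chamber after 48 h and expressed as % of untreated control. Triplicate wells, three experiments. IC50 from nonlinear regression.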

Tubulin = Tubulin (Sus scrofa, UniProt P02554+P02550); experiment: Inhibition of pig brain tubulin polymerization after 30 mins by turbidimetric assay
Outline: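 Microtubule protein from porcine brain (80–90% tubulin, 10–20% MAPs), purified by two disassembly/reassembly cycles. Assay buffer: 20 mM PIPES pH 6.8, 80 mM NaCl, 0.5 mM MgCl2, 1 mM EGTA, 1 mM DTT. Protein at 1.2 mg/mL with 0.6 mM GTP final, 1% DMSO final, 37 °C.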

SMILES | IC50 (K562) [µM] | IC50 (Tubulin) [µM]
COc1cc(C(=O)C(O)C2c3ccccc3C(=O)c3ccccc32)cc(OC)c1OC (stereo not given) | 21 | > 10
O=C1c2ccccc2C(C(O)C(=O)c2ccccc2)c2ccccc21 (stereo not given) | 27 | > 10
O=C(C=C1c2ccccc2C(=O)c2ccccc21)c1ccc(O)cc1 | 3.43 | 0.9
COc1ccc(C(=O)C=C2c3ccccc3C(O)c3ccccc32)cc1 (stereo not given) | 0.21 | 1.2
COc1cccc(C(=O)C=C2c3ccccc3C(=O)c3ccccc32)c1 | 2.6 | 3.3
Cc1ccc(C(=O)C=C2c3ccccc3C(=O)c3ccccc32)cc1 | 0.64 | 1.1
COc1cc(C(=O)C=C2c3ccccc3C(=O)c3ccccc32)cc(OC)c1OC | 0.7 | 3.7
COC(=O)C=C1c2ccccc2C(=O)c2ccccc21 | 6 | 
O=C(C=C1c2ccccc2C(=O)c2ccccc21)c1cccs1 | 5.21 | 10
COc1ccc(C(=O)COc2c3ccccc3cc3ccccc23)cc1 | 10 | 
COc1ccc(C(=O)C(O)C2c3ccccc3C(=O)c3ccccc32)cc1 (stereo not given) | 18 | > 10

From ChEMBL document CHEMBL1140930 (J Med Chem, 2009)
